Measurements collected from several papers.
Compare with care: the assays were run in different laboratories.
Target: Inhibitor of nuclear factor kappa-B kinase subunit alpha (CHUK, Homo sapiens, UniProt O15111)
Sequence (O15111 1-745, as in one of the studies): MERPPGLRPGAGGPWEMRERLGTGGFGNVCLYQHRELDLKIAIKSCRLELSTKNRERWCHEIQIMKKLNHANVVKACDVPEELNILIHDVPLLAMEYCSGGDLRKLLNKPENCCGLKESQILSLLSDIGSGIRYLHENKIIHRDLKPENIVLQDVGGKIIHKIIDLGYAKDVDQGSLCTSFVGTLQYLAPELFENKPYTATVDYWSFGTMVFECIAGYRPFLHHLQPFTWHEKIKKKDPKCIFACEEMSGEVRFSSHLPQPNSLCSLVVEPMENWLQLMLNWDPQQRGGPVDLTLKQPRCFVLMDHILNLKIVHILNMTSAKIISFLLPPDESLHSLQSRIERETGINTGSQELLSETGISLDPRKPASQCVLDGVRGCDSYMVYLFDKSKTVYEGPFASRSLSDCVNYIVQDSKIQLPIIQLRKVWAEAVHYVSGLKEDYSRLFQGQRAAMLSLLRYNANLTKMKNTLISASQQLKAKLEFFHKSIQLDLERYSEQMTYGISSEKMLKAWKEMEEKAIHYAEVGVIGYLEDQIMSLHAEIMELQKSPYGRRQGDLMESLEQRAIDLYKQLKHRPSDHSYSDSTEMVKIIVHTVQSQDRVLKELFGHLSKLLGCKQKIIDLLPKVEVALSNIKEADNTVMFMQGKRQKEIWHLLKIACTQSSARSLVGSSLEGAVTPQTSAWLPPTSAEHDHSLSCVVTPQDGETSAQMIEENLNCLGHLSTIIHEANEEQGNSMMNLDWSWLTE

Structure (SMILES) | assay | conditions | remaining binding [%]
c1cnn2ncc(-c3ccnc(N4CCC45COC5)n3)c2c1 | binding | 1 µM | 35
Cc1cnc(Nc2ccc(C(=O)N3CCC(N4CCCC4)CC3)cc2)nc1-c1cc2ccccc2s1 | binding, competition with immobilised ligand | 1 µM | 1.3
COc1cc(-c2cn(C3CCc4ccccc4N(CC(F)(F)F)C3=O)nn2)ccc1-n1ccc(C)n1 (stereo not shown) | cell-free assay, competition with immobilised ligand | 1 µM | 98
O=C(NCC1CCOCC1)c1n[nH]cc1NC(=O)c1c(F)cccc1F | binding, competition with immobilised ligand | 1 µM | 86
N[C@H]1CCN(c2nccc(-c3cnn4ncccc34)n2)C1 | binding | 1 µM | 82
CCCOc1ccc([C@@H]2[C@@H](C(=O)O)[C@H](c3ccc4c(c3)OCO4)CN2CC(=O)Nc2c(CC)cccc2CC)cc1 | cell-free assay, competition with immobilised ligand | 1 µM | 86
O=C(NCCCN1CCOCC1)c1ccc(Nc2nccc(-c3cc4ccccc4s3)n2)cc1 | binding, competition with immobilised ligand | 1 µM | 12
O=C(Nc1ccc(Oc2ccc(F)cc2)cc1)N1CCc2ncccc2[C@H]1c1ccc(F)cc1 | cell-free assay, competition with immobilised ligand | 1 µM | 100
CCN1CCN(Cc2ccc(C(=O)Nc3ccc(C)c(Oc4ccc5c(c4)CC(=O)N5)c3)cc2C(F)(F)F)CC1 | binding, competition with immobilised ligand | 1 µM | 74
CC1=C(C#N)C(c2ccc3c(c2)c(NC(=O)c2ccccc2C)nn3C)C(C#N)=C(C)N1 | cell-free assay, competition with immobilised ligand | 1 µM | 77
COc1cnc(Nc2cccc(S(N)(=O)=O)c2)nc1N1CCN(c2ccccc2)CC1 | binding, competition with immobilised ligand | 1 µM | 89
COc1ccc2cc(OCC3(C(=O)O)CN(C(=O)c4ccc(F)cc4)C3)ccc2c1 | cell-free assay, competition with immobilised ligand | 1 µM | 100
C=CC(=O)N1CCC(C(=O)NCC(=O)N2CCN(c3nc(-c4cnc(N)nc4C(F)F)nc(N4CCOCC4)n3)CC2)CC1 | binding, competition with immobilised ligand | 1 µM | 71
C[C@@H]1CCN(c2nccc(-c3cnn4ncccc34)n2)C1 | binding | 1 µM | 81
CNC(=O)[C@@H]1CC[C@@H](n2c(-c3ccc4cnccc4c3)nc3ccc(C(=O)NCc4cccc(C(N)=O)c4)cc32)C1 | binding, competition with immobilised ligand | 1 µM | 100
CS(=O)(=O)c1cc(C2(NC(=O)c3cncc4c3cnn4-c3ccc(F)cc3)CC2)ccn1 | cell-free assay, competition with immobilised ligand | 1 µM | 100
F[C@@H]1CCN(c2nccc(-c3cnn4ncccc34)n2)C1 | binding | 1 µM | 100
c1cncc(-c2cccc(Nc3nccc(NC4CCCCC4)n3)c2)c1 | binding, competition with immobilised ligand | 10 µM | 87
COc1ccnn2ncc(-c3ccnc(N(C)C)n3)c12 | binding | 1 µM | 71
O=C(c1ccc(Nc2ncc(Cl)c(-c3ccc(Cl)s3)n2)cc1)N1CCC(N2CCCC2)CC1 | binding, competition with immobilised ligand | 1 µM | 2.9
CN(C)c1nccc(-c2cnc3ncccn23)n1 | binding | 1 µM | 71
C[C@@H](c1cccc(C#N)c1)n1cc(Cl)cc(C(N)=O)c1=N | cell-free assay, competition with immobilised ligand | 1 µM | 100
C[C@@H]1CN(c2ccc3ncc(-c4ccc5[nH]nc(C6CC6)c5c4)n3n2)C[C@H](C)O1 | binding, competition with immobilised ligand | 50 nM | 86
O=C(NC[C@@H]1[C@H]2CN(C(=O)OCc3cc(C(F)(F)F)cc(C(F)(F)F)c3)C[C@@H]12)c1ccc2[nH]nnc2c1 | cell-free assay, competition with immobilised ligand | 1 µM | 100
CN(c1nccc(-c2cnn3ncccc23)n1)C1CC1 | binding | 1 µM | 100
